Measurements published in paper PMC7966865 (Molecular Metabolism, 2021).
Values belong to the molecule of their own block, whether it stands above or below them.

Assays:
[1] = test system: endogenous FOXO1 target gene expression (G6pc, Pck1, Foxo1 mRNA) in primary hepatocytes; assay: cAMP/Dex-induced gene expression; assay type: cell-based; settings: primary mouse hepatocytes, insulin 100 nM, 6 h; for effect on Foxo1 mRNA levels: cAMP + Dex, compound 10 10 μM; for cAMP/Dex-induced G6pc mRNA expression / cAMP/Dex-induced Pck1 mRNA expression: FOXO1 inhibitors 10 μM
Method in brief: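 Hepatocytes from 8–10-week-old male C57/BL6 mice, plated on collagen at 200,000 cells/well, recovered 4–5 h, then serum-reduced (1% FBS M199, G418) 15–16 h. Stimulation: cAMP 100 μM + dexamethasone 1 μM, with test compound (10 μM, or 10 nM–10 μM). q-RT-PCR normalized to Ppia. For IC50: 0% = unstimulated, 100% = cAMP + Dex; 3–6 wells/concentration; 4 experiments pooled; 4-parameter fit.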

db/db mice = assay: Chronic study in db/db mice; assay type: in vivo, mouse; settings: for ALT / AST: 6-h-fasted plasma; for hepatic histology (H&E): after 10 days of treatment; for glucose levels during ITT: day 9, i.p. insulin 0.75U/kg, all time points; for HOMA-IR index (worsening of insulin resistance over the study) / HOMA-β: calculated from fasting glucose and insulin
Method in brief: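 Male db/db mice (C57BL/6J background), 6–7 weeks old, were acclimated for 2 weeks and randomized by weight and glucose. They received vehicle, test compound or rosiglitazone (10 mg/kg in 0.5% methylcellulose) orally for 10 days. Body weight was recorded each morning before dosing. 6-h-fasted glucose and ELISA insulin on days 0, 5 and 10 gave HOMA-IR and HOMA-β. Fasted plasma ALT/AST were measured colorimetrically. N = 6–8.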

pGK-FFluc = assay: Non-specific activity: constitutive pGK-FFluc reporter in HEK293 cells; assay type: cell-based; settings: Homo sapiens, HEK293, read-out: Non-specific activities pGK-FFluc IC50
Method in brief: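 In the wild-type FOXO1 format, HEK293 cells in EMEM with 1% FBS were co-transfected with IRE-NanoLuc, constitutive pGK-firefly luciferase and the FOXO1-WT plasmid. Test compound was dosed right after transfection as a 10-point half-log series in duplicate, at 0.5% final DMSO. After 24 h, lysates were read by Nano-Glo Dual-Luciferase. Relative IC50 came from a four-parameter fit, with at least two experiments.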

pCMV-Rluc = assay: Non-specific activity: constitutive pCMV-Rluc reporter in HEK293 cells; assay type: cell-based; settings: Homo sapiens, HEK293, read-out: Non-specific activities pCMV-Rluc IC50
Method in brief: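 HEK293 cells in EMEM with 1% FBS were co-transfected with IRE-firefly luciferase, constitutive CMV-Renilla luciferase and a forkhead factor or RFP control plasmid. Test compound was added immediately as a 10-point half-log series in duplicate, at 0.5% final DMSO. After 24 h, lysates were read by Dual-Glo luciferase. Relative IC50 came from a four-parameter fit, with at least two independent experiments.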

Cell viability = assay type: cell-based; settings: human
Method in brief: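 HEK293 cells were seeded overnight in EMEM with 1% FBS and then transfected for reporter assays. Test compound was added right after transfection as a 10-point half-log dilution in duplicate, at 0.5% final DMSO. After 24 h at 37 °C, medium taken off the cells was assayed for lactate dehydrogenase activity by LDH-Glo luminescence. At least two independent experiments were run.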

[2] = test system: liver-specific Foxo1 knockout (LKO) mice; assay: Pyruvate tolerance test; assay type: in vivo, mouse; settings: three doses
Method in brief: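 Liver-specific Foxo1 knockout mice (Albumin-Cre; Foxo1 flox/flox), male and female, were randomized by body weight and fed glucose. They received three oral doses of test compound at 10 ml/kg (8 am, 5 pm, 8 am), at 16 mg/kg in Optiform Select #8 or 30 mg/kg in 5% DMSO/95% PEG-400. After fasting, they were given sodium pyruvate 2 g/kg i.p. in saline. Tail glucose was read at 0–120 min. N = 7–15; tested once.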

[3] = test system: STZ-induced diabetic mice; assay: Chronic study in streptozotocin; assay type: in vivo, mouse
Method in brief: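 Male C57BL/6J mice received STZ 50 mg/kg i.p. in citrate buffer pH 4.5 for 5 days, until glucose reached 300–450 mg/dL, then were randomized. Human recombinant FGF21 was given s.c. at 0.45 mg/kg daily from day 1. Test compound in Solutol HS-15:saline (5:95) was given p.o. at 32 mg/kg/dose twice daily from day 4. Readings: 6-h-fasted plasma TG (colorimetric), body weight change day 10 vs day 0, and day-11 perigonadal fat weight. N = 5–6.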

[4] = test system: normal C57 mice / control mice (Foxo1 flox/flox); assay: Pyruvate tolerance test; assay type: in vivo, mouse
Mouse PK = assay type: in vivo
Method in brief: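 Male ICR mice (N = 3 per route) were dosed with test compound in Solutol HS-15:saline (5:95 v/v), i.v. at 1 mg/kg or p.o. at 10 mg/kg. Blood was sampled at 0.083–24 h (8 time points) and processed to plasma. Plasma levels were measured by LC-MS/MS and used to calculate PK parameters.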

[5] = male, ICR, mouse, plasma, iv, 1 mg/kg
[6] = male, ICR, mouse, plasma, po, 10 mg/kg

Molecule: insulin
effect on Foxo1 mRNA levels [1]: did not affect
cAMP/Dex-induced G6pc mRNA expression [1]: significantly suppressed
cAMP/Dex-induced Pck1 mRNA expression [1]: significantly suppressed

hepatic histology (H&E) (db/db mice; male db/db mice): exacerbated hepatic steatosis
Molecule: CN(CCOc1ccc(CC2SC(=O)NC2=O)cc1)c1ccccn1 (centres unmarked) [rosiglitazone, reference compound]
plasma TG (db/db mice; male db/db mice, 6-h-fasted): reduced plasma TG
ALT (db/db mice; male db/db mice): not affected
AST (db/db mice; male db/db mice): not affected
glucose levels during ITT (db/db mice; male db/db mice): significantly reduced glucose levels
body weight (db/db mice; male db/db mice, rosiglitazone 10 mg/kg, ten days): weight gain
HOMA-IR index (worsening of insulin resistance over the study) (db/db mice; male db/db mice, ten days): staunched
HOMA-β (db/db mice; male db/db mice, ten days): tended to be improved

Molecule: CN1CCN(c2ccc(C(=O)Nc3cc(-c4nc5ccccc5[nH]4)n[nH]3)cc2)CC1 [Compound 10, N-[3-(1H-1,3-benzodiazol-2-yl)-1H-pyrazol-5-yl]-4-(4-methylpiperazin-1-yl)benzamide]
IC50 (pGK-FFluc): > 10 µM
IC50 (pCMV-Rluc): > 24 µM
reduced food intake (trend) (db/db mice; db/db mice, follow-up study, vs vehicle): 12%
plasma TG (db/db mice; male db/db mice, 6-h-fasted): no significant effects
plasma total cholesterol (TC) (db/db mice; male db/db mice, 6-h-fasted): no significant effects
ALT (db/db mice; male db/db mice): not affected
AST (db/db mice; male db/db mice): not affected
hepatic histology (H&E) (db/db mice; male db/db mice): no apparent effect
glucose levels during ITT (db/db mice; male db/db mice): significantly reduced glucose levels
blood glucose (db/db mice; male db/db mice, p.o. twice daily, ten days): reduced blood glucose to an extent similar to the PPARγ agonist rosiglitazone
weight loss (trend) (db/db mice; male db/db mice, ten days): 5%
insulin levels (db/db mice; male db/db mice, ten days, 6 h fast): did not significantly affect
HOMA-IR index (worsening of insulin resistance over the study) (db/db mice; male db/db mice, ten days): staunched
HOMA-β (db/db mice; male db/db mice, ten days): tended to be improved
CC50 at 24 h (Cell viability): > 24 µM
glucose levels during PTT ([2]; LKO mice, 16 mg/kg/dose p.o.): failed to reduce glucose levels
body weight ([3]; day 10 compared to day 0): trend toward reduced body weight
reduction in perigonadal fat pad weight ([3]; end of the study (day 11)): > 50%
glucose lowering during PTT ([4]; normal C57 mice fasted overnight (16 h), 16 mg/kg p.o., three doses): ineffective at lowering glucose
effect on Foxo1 mRNA levels [1]: did not affect
cAMP/Dex-induced G6pc mRNA expression [1]: significantly suppressed
cAMP/Dex-induced Pck1 mRNA expression [1]: significantly suppressed
CL (Mouse PK; male ICR mice, IV 1 mg/kg): 22.7 mL/kg∗min
AUCinf (Mouse PK; male ICR mice, IV 1 mg/kg, plasma): 1.86 μM∗h
AUCinf (Mouse PK; male ICR mice, PO 10 mg/kg, plasma): 4.66 μM∗h
Vd (Mouse PK; [5]): 1.71 L/kg
half-life (Mouse PK; [5]): 73.8 min
bioavailability (Mouse PK; male, ICR, mouse, plasma, oral, 10 mg/kg): 25.5%
Cmax (Mouse PK; [6]): 1620 nM
Tmax (Mouse PK; [6]): 40.2 min

Molecule: CCn1cc(C(=O)O)c(=O)c2c(N)c(F)c(NC3CCCCC3)cc21 [AS1842856, reference compound]
glucose levels during PTT ([2]; liver Foxo1 knockouts, 30 mg/kg/dose p.o.): reduced glucose levels
glucose excursion during PTT ([4]; 4-h-fasted mice, higher dose level (30 or 100 mg/kg/dose tested) p.o.): significantly lowered glucose excursion
glucose levels during PTT ([4]; overnight-fasted C57 mice and control mice, 30 mg/kg p.o., three doses): able to reduce glucose levels
cAMP/Dex-induced G6pc mRNA expression [1]: significantly suppressed
cAMP/Dex-induced Pck1 mRNA expression [1]: significantly suppressed

B1: FGF21: Human recombinant FGF21 (Sino Biological), fibroblast growth factor 21 (protein, UniProt Q9NSA1 29-209, looked up)
Fibroblast growth factor 21: HPIPDSSPLLQFGGQVRQRYLYTDDAQQTEAHLEIREDGTVGGAADQSPESLLQLKALKPGVIQILGVKTSRFLCQRPDGALYGSLHFDPEACSFRELLLEDGYNVYQSEAHGLPLHLPGNKSPHRDPAPRGPARFLPLPGLPPALPEPPGILAPQPPDVGSSDPLSMVGPSQGRSPSYAS
plasma TG ([3]; 6-h fast): significantly reduced
